Assays:
[1] = tested on: Jurkat; assay: Effective concentration required for inhibition of necroptosis in FADD deficient Jurkat T cells treated with TNF-alpha; format: functional, cell-based; details: Homo sapiens
Method in brief: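 FADD-deficient human Jurkat T cells given human TNFα 10 ng/mL plus rising concentrations of inhibitor for 24 h. Viability read by luminescent ATP-based assay and corrected for nonspecific toxicity. EC50 from nonlinear regression of sigmoid variable-slope dose–response curves, log inhibitor concentration versus viability.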

[2] = Plasma concentration in male mouse after 30 min intravenous administration; format: ADME
Method in brief: (§1)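 Male CD-1 mice dosed intravenously at 1 mg/kg in 10% propylene glycol/normal saline (0.16 mg/mL). Brain and plasma concentrations measured at set post-injection times, and brain-to-plasma ratio calculated.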

[3] = Clearance value in female mouse upon intravenous administration; format: ADME, organism-based; details: in vivo, read-out: CLs
Method in brief: (§2)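 CD-1 mice of each sex given a single intravenous dose of 1 mg/kg. Vehicle was 10% propylene glycol in normal saline, dosing solution 0.16 mg/mL. Plasma pharmacokinetics followed over 8 h to give AUC, Cmax, half-life, Vss and clearance.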

[4] = Clearance value in male mouse upon intravenous administration; format: ADME, organism-based; details: in vivo, read-out: CLs; method in brief: as §2
[5] = Maximum concentration in male mouse upon intravenous administration; format: ADME, organism-based; set-up: route intravenous; details: in vivo; method in brief: as §2
[6] = Maximum concentration in female mouse upon intravenous administration; format: ADME, organism-based; set-up: route intravenous; details: in vivo; method in brief: as §2
[7] = Plasma concentration in male mouse after 180 min intravenous administration; format: ADME; method in brief: as §1
[8] = Area under curve concentration in female mouse after 8 hours of intravenous administration; format: ADME; set-up: time < 8 hr, route intravenous; details: in vivo; method in brief: as §2
[9] = Ratio between concentration in brain to that of plasma was determined n male mouse after 30 min intravenous administration; format: ADME; method in brief: as §1
[10] = Area under curve concentration in male mouse after 8 hours of intravenous administration; format: ADME; set-up: time < 8 hr, route intravenous; details: in vivo; method in brief: as §2
[11] = Brain concentration in male mouse after 30 min intravenous administration; format: ADME; method in brief: as §1
[12] = Volume of distribution at steady state was determined in male mouse upon intravenous administration; format: ADME, organism-based; details: in vivo; method in brief: as §2

| Structure (SMILES) | EC50 [1] | other results |
| --- | --- | --- |
| CCCCN1C(=O)NC(Cc2c[nH]c3c(Cl)cccc23)C1=O (stereo unspecified) | 850 nM |  |
| COc1ccc2[nH]cc(CC3NC(=O)N(C)C3=O)c2c1 (stereo unspecified) | > 10000 nM |  |
| CN1C(=O)NC(Cc2c[nH]c3ccccc23)C1=O (stereo unspecified) | 1300 nM |  |
| CN1C(=O)C(Cc2c[nH]c3cc(Cl)ccc23)NC1=S (stereo unspecified) | > 10000 nM |  |
| CN1CC(Cc2c[nH]c3c(Cl)cccc23)NC1=O (stereo unspecified) | > 10000 nM |  |
| COc1cccc2c(CC3NC(=S)N(C)C3=O)c[nH]c12 (stereo unspecified) | 630 nM |  |
| CN1C(=O)C(Cc2c[nH]c3c(F)cccc23)NC1=S (stereo unspecified) | 260 nM |  |
| CCCCOc1cccc2c(CC3NC(=O)N(C)C3=O)c[nH]c12 (stereo unspecified) | 270 nM |  |
| CN1C(=O)C(Cc2csc3ccccc23)NC1=S (stereo unspecified) | 4800 nM |  |
| CC(C)N1C(=O)NC(Cc2c[nH]c3c(Cl)cccc23)C1=O (stereo unspecified) | > 10000 nM |  |
| CN1C(=O)NC(Cc2c[nH]c3cc(Cl)ccc23)C1=O (stereo unspecified) | 5700 nM |  |
| COc1cccc2c(CC3NC(=O)N(C)C3=O)c[nH]c12 (stereo unspecified) | 710 nM |  |
| CN1C(=O)C(Cc2cn(C)c3c(Cl)cccc23)NC1=S (stereo unspecified) | > 10000 nM |  |
| CN1C(=O)C(Cc2c[nH]c3ccccc23)NC1=S (stereo unspecified) [NECROSTATIN] | 490 nM |  |
| Cc1cccc2c(CC3NC(=O)N(C)C3=O)c[nH]c12 (stereo unspecified) | 330 nM |  |
| CN1C(=O)C(Cc2c[nH]c3c(Cl)cccc23)NC1=S (stereo unspecified) | 180 nM |  |
| CN1C(=O)C(Cc2c[nH]c3c(Cl)cccc23)N(C)C1=O (stereo unspecified) | > 10000 nM |  |

| Structure (SMILES) | EC50 [1] | other results |
| --- | --- | --- |
| CN1C(=O)N[C@@H](Cc2c[nH]c3c(Cl)cccc23)C1=O | 230 nM |  |
| O=C1NC(=S)NC1Cc1c[nH]c2ccccc12 (stereo unspecified) | > 10000 nM |  |
| CN1C(=O)NC(Cc2csc3ccccc23)C1=O (stereo unspecified) | 5600 nM |  |
| CN1C(=O)NC(Cc2c[nH]c3c(OCc4ccccc4)cccc23)C1=O (stereo unspecified) | > 10000 nM |  |
| CN1C(=O)N[C@H](Cc2c[nH]c3c(Cl)cccc23)C1=O | 50 nM |  |
| O=C1NC(=O)C(Cc2c[nH]c3ccccc23)N1 (stereo unspecified) | > 10000 nM |  |
| CN1C(=O)NC(Cc2c[nH]c3c(Cl)cccc23)C1=O (stereo unspecified) | 210 nM | concentration at 0.5 h [2]: 310 nM; clearance [3]: 100 mL/min/kg; clearance [4]: 61 mL/min/kg; Cmax [5]: 873 ng/mL; Cmax [6]: 573 ng/mL; concentration at 3 h [7]: 3 nM; AUC at 8 h [8]: 165 ng·h/mL; Kp at 0.5 h [9]: 2.4; AUC at 8 h [10]: 274 ng·h/mL; concentration at 0.5 h [11]: 740 nM; Vss [12]: 2.5 L/kg; Vd ([12]; male, read-out: Vss): 2.5 L/kg |
| CN1C(=O)C(Cc2c[nH]c3c(Br)cccc23)NC1=S (stereo unspecified) | 160 nM |  |
| Cc1[nH]c2ccccc2c1CC1NC(=O)N(C)C1=O (stereo unspecified) | > 10000 nM |  |
| CN1C(=O)NC(Cc2c[nH]c3c(F)cccc23)C1=O (stereo unspecified) | 590 nM |  |
| CN1C(=O)NC(Cc2c[nH]c3c(Cl)cc(Cl)cc23)C1=O (stereo unspecified) | > 10000 nM |  |
| CN1C(=O)NC(Cc2c[nH]c3cccc(Cl)c23)C1=O (stereo unspecified) | 9200 nM |  |
| CN1C(=O)NC(Cc2cn(C)c3c(Cl)cccc23)C1=O (stereo unspecified) | 3800 nM |  |
| CN1C(=O)OC(Cc2c[nH]c3c(Cl)cccc23)C1=O (stereo unspecified) | 380 nM |  |
| CN1C(=O)C(Cc2cn(C)c3ccccc23)NC1=S (stereo unspecified) | > 10000 nM |  |
| O=C1NC(Cc2c[nH]c3c(Cl)cccc23)CO1 (stereo unspecified) | > 10000 nM |  |
| CCN1C(=O)N[C@@H](Cc2c[nH]c3c(Cl)cccc23)C1=O | 180 nM |  |
